The source of these data is ChEMBL document CHEMBL4477197, “Antitumor Activity of Spicatoside A by Modulation of Autophagy and Apoptosis in Human Colorectal Cancer Cells” (J Nat Prod, 2016).

One experiment deals with SNU-638. Kind of experiment: Antiproliferative activity against human SNU638 cells after 24 to 72 hrs by SRB assay. It counts as functional, cell-based. An outline of the steps: (§1)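 Cells from ATCC were grown at 37 °C in 5% CO2, in RPMI 1640 (A549, HCT116, SNU-638) or DMEM (MDA-MB-231, SK-HEP-1, MRC5) with 10% FBS. They were seeded at 6 × 10^3 cells/well for 24 h, then exposed for 72 h. Cells were TCA-fixed, stained with 0.4% SRB, and read at 515 nm against day-zero plates. IC50 came from nonlinear regression, as means ± SD.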
A general note: Sulforhodamine B stains cellular protein and so reports cell mass.

The subject of a further experiment is MRC5. Description: Antiproliferative activity against human MRC5 cells after 24 to 72 hrs by SRB assay. The experiment is classed as cell-based. An outline of the steps:
as §1

Another experiment relates to MDA-MB-231. Description: Antiproliferative activity against human MDA-MB-231 cells after 24 to 72 hrs by SRB assay. The experiment is classed as functional, cell-based. An outline of the steps: as §1
The next experiment concerns A549. Description: Antiproliferative activity against human A549 cells after 24 to 72 hrs by SRB assay. It counts as functional, cell-based. An outline of the steps:
as §1

A further experiment relates to HCT-116. Description: Antiproliferative activity against human HCT116 cells after 24 to 72 hrs by SRB assay. The experiment is classed as functional, cell-based. An outline of the steps: as §1
The test system of a further experiment is SK-HEP1. Kind of experiment: Antiproliferative activity against human SKHEP1 cells after 24 to 72 hrs by SRB assay. It counts as functional, cell-based. Put shortly: as §1

A word on the IC50: it is the concentration that gives 50% inhibition. On to `Cc1c2ccncc2c(C)c2c1[nH]c1ccccc12` [ELLIPTECINE], for which the IC50 in the experiment on SNU-638 came to 2700 nM; in the experiment with MRC5, 1300 nM; in the experiment on MDA-MB-231 it was 100 nM; with A549 it was 400 nM; in the experiment with HCT-116, 1000 nM; in the experiment with SK-HEP1, 400 nM.
